Data set [1] concerns TCC cell lines (T24, TCCSUP, UM-UC-3, J82, and SW780). Put plainly: In vitro cell proliferation of bladder TCC cell lines with increasing glucose. It counts as cell-based, human. Put shortly:
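Five TCC lines seeded at 40,000 or 80,000 cells/well in RPMI 1640 with 10% FBS, glucose set to 11 (control), 25, 35 or 50 mM. Cells were incubated 145 h in the incubator with live-cell imaging. Percent confluence was read every 2 h and growth curves were built over 145 h.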

The conditions of data set [2]: cited from earlier work.
For data set [3], the system named is human bladder transitional cell carcinoma (TCC) cell lines (T24, TCCSUP, UM-UC-3, J82, SW780, and EJ-1). As to the kind of experiment: In vitro cell proliferation of bladder TCC cell lines with test compounds. It counts as cell-based. The note with it: 0.2, 2, 20 μg/mL, serum-free medium, 72 h. An outline of the steps: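 Low-passage TCC lines (<6 months from thaw) were seeded at 20,000 or 40,000 cells/well in RPMI 1640 + 10% FBS. After 24 h adherence and 24 h serum-free, cells got medium-only vehicle or test compound (0.2, 2, 20 μg/mL) serum-free for 72 h. Controls were a return to 10% FBS and continuous serum. Percent confluence was imaged every 2 h to build growth curves.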

Data set [4] relates to liver, skeletal muscle, kidney, and adipose tissues. The conditions noted are these: male ZDF rats vs vehicle.
Data set [5] relates to Salmonella typhimurium stains TA98, TA100, TA1535, and TA1537. The note with it: maximum concentrations (≤5,000 μg/plate) with or without metabolic activation.
In data set [6] the test system is Harlan SD rats.
For data set [7], the system named is SGLT2. The note with it: cited from earlier work.
In data set [8] the test system is Beagle dogs.
Data set [9] can be described thus: in vivo. The conditions noted are these: both, Sprague-Dawley, rat, plasma, po, 200 mg/kg per day.
Data set [10] relates to peripheral blood lymphocytes. The note with it: up to 200 mg/kg per day for 1 month.
Data set [11] deals with CD-1 mice. The note with it: for carcinogenicity: oral gavage up to 24 months.
Data set [12] can be described thus: Urinary exposure extrapolations from bridging studies. The note with it: mice, rats, and dogs. It counts as in vivo.
For data set [13] the following is noted: 2-year rodent carcinogenicity studies.
The conditions of data set [14]: cited from earlier work. This is another data set of the same source.
Data set [15] concerns Chinese hamster ovary (CHO) cells.
In data set [16] the test system is more than 330 receptors, enzymes, ion channels, and transporters. The note with it: cited from earlier work.
Data set [17] deals with EJ-1 tumor xenografts. Put plainly: In vivo mouse xenograft study, EJ-1. Details: species or system athymic nude mice.
The subject of data set [18] is bone marrow polychromatic erythrocytes.
The subject of data set [19] is Escherichia coli strain WP2 uvrA. The note with it: maximum concentrations (≤5,000 μg/plate) with or without metabolic activation.
For data set [20] the following is noted: chronic toxicology studies; cited from earlier work.
The test system of data set [21] is hormone receptors. The note with it: cited from earlier work.
The conditions of data set [22]: human subjects, 10 mg dose; cited from earlier work.
The conditions of data set [23]: human plasma after 10 mg MRHD of dapagliflozin; cited from earlier work.
In data set [24] the test system is primary hepatocyte cultures. The note with it: single oral dose up to 700 mg/kg.
In data set [25] the test system is SD rats. The note with it: cited from earlier work.
For data set [26], the system named is CD-1 mice. The note with it: 2-year study; cited from earlier work.

Data on three compounds can be found in article PMC4065287 (Diabetes Therapy, 2014).

Where “and” joins values, the source holds several entries; their conditions need not be identical. Identical values can stand only once. Entries after “also recorded” stand apart in the source; their conditions may differ. Like-named read-outs stand apart in the source and are kept apart here.

The term Cmax denotes the maximum level reached in the sampled fluid or tissue.

In the case of `OC[C@H]1OC(O)[C@H](O)[C@@H](O)[C@@H]1O` (some centres unmarked) [glucose], the reduction of growth in data set [1] (J82, 25 mM) is on record as 37%; in [1] (T24, 35 mM), 83%; in [1] (TCCSUP, 25 mM), 42%; in data set [1] (UM-UC-3, 25 mM), 73%. For the same compound, the growth entry in data set [1] (SW780, 25 mM) is reported as “did not substantially alter”; in data set [1] (T24, 25 mM), “did not substantially alter”; in data set [1] (all cell lines at 35 mM and 50 mM, except T24 at 35 mM) it was “completely inhibited”.

Consider `CCOc1ccc(Cc2cc([C@@H]3O[C@H](CO)[C@@H](O)[C@H](O)[C@H]3O)ccc2Cl)cc1` [dapagliflozin, (2S,3R,4R,5S,6R)-2-[4-chloro-3-(4-ethoxybenzyl)phenyl]-6-(hydroxymethyl)tetrahydro-2H-pyran-3,4,5-triol], for which the “overall incidence of malignancies and unspecified tumors” value in [2] (July 15, 2011 cutoff (control 1.4%)) was 1.5%. For the same compound, in data set [2] (dapagliflozin groups (placebo 0.03)), the “urinary bladder tumors, incidence rate” value is 0.15. The “urinary bladder tumors, number of cases” value in [2] (dapagliflozin groups (placebo 1)) is recorded as 9. Besides, the “bladder cancer cases, percent of patients” value in [2] (of 5,501 patients, July 15, 2011 cutoff) is on record as 0.16%. Further, the “in vitro TCC proliferation” value in data set [3] is recorded as “did not affect”. Moreover, the “probe sets showing significant changes” value in data set [4] is recorded as “less than 1%”. In addition, the bacterial reverse-mutation assay result in data set [5] and in [19] was “negative” throughout. Further, the carcinogenicity entry was “not carcinogenic” in data set [6] (doses up to 10 mg/kg per day); “not carcinogenic” in data set [11] (females, doses ≤20 mg/kg per day); “not carcinogenic” in [11] (males, doses ≤40 mg/kg per day). Besides, the “exposure (AUC) multiple relative to human AUC at 10 mg” value in data set [6] (females 0.5 mg/kg per day) is given as roughly 9 ×; in [6] (females 2 mg/kg per day) it was roughly 34 ×; in data set [11] (females 2 mg/kg per day), roughly 11 ×; in data set [11] (females 10 mg/kg per day) it was roughly 52 ×; in [11] (females 20 mg/kg per day), roughly 105 ×; in [11] (males 5 mg/kg per day) it was “approximately 4 ×”. Moreover, the “exposure (AUC) multiple relative to human AUC at 10 mg” value in data set [11] (males 15 mg/kg per day) is recorded as roughly 14 ×; in data set [11] (males 40 mg/kg per day), roughly 72 ×. The “microscopic changes in the kidney” value in [6] (males only) was “exacerbation in severity of CPN and increased incidence and severity of minimal to marked atypical hyperplasia of renal cortical tubules”. Also, in data set [6] (rat, in vivo), the “neoplasms affecting the renal tubules, adrenal gland, or testicular Leydig cells” value was “no dapagliflozin-related neoplasms”. In addition, in data set [6] (rat, in vivo), the “tumors or preneoplastic lesions in the urinary bladder” value is “no indications of any dapagliflozin-related tumors or preneoplastic lesions”. Besides, the “selectivity for SGLT2 than for SGLT1” value in data set [7] was 1,200 ×. Besides, the “proliferative or hyperplastic changes of the urinary bladder” value in data set [8] (1 year) is “did not show dapagliflozin-related proliferative or hyperplastic changes”. For the same compound, in data set [8] (1 year, supratherapeutic doses), the “exposure multiple of human clinical exposure” value was > 3,300 × and > 3,000 ×. In addition, the urinary glucose excretion in data set [8] (treated dogs (control 5–13 mg per day)) was 8,711–32,200 mg per day. The same compound showed a Cmax in [9] of 63 to 74 µg/mL. For the same compound, the “AUC multiple of MRHD” value in [10] was ≤ 2,602 × MRHD. For the same compound, the “C max multiple of MRHD” value in data set [10] is recorded as no more than 544 × MRHD. The “clastogenicity in peripheral blood lymphocytes” value in [10] is listed as “no evidence of clastogenicity”. The “incidence of background tumors or time to onset” value in data set [11] (lymphoreticular, uterus and cervix, lung, liver neoplasms) is listed as “did not increase the incidence”. In [11] (male mice), the “urinary bladder hyperplasia versus control” value is “did not increase urinary bladder hyperplasia”. In addition, the “extrapolated urinary concentrations relative to humans” value in data set [12] is listed as greater than 700 ×. Also, the “levels of urinary glucose” value was roughly 200 mM in data set [13] and 400 to 500 mM in data set [20]. The oral bioavailability entry in data set [14] is “good”. Besides, the volume of distribution result in [14] is “high”. The “level that produced cytogenetic alterations in vitro” value in data set [15] turned out to be 100 µg/mL. Also, the chromosomal aberration induction entry in data set [15] (absence of S9 stimulation) is recorded as “negative”. For the same compound, in data set [15] (with metabolic stimulation), the “clastogenic concentrations relative to total C max in humans with MRHD 10 mg” value is no less than 735 times. Besides, the off-target interactions entry in data set [16] was “no off-target interactions”. Further, the “body weight of treated animals” value in [17] (EJ-1 and UM-UC-3 xenograft mice) is “no effect”. Further, in data set [17] (EJ-1 and UM-UC-3 xenograft mice, parent), the “exposure multiple of human clinical exposures” value is “up to 75 ×”. Besides, in [17] (mouse, in vivo), the “growth of tumor xenografts” value is on record as “no effect; also recorded: similar”. For the same compound, the “bone marrow micronucleus genotoxicity” value in data set [18] (2 weeks, up to 250 mg/kg per day) was “not genotoxic”; in data set [18] (3 days, up to 700 mg/kg per day), “not genotoxic”. Besides, in data set [21], the “binding to hormone receptors” value was “did not bind”. The “urinary glucose, mean” value in [22] was 166 mM. For the same compound, the “maximum observed plasma concentration (C max)” value in data set [23] is 0.136 µg/mL. Besides, the “unscheduled DNA synthesis” value in [24] is given as “did not induce an increase”.

Regarding `Cc1ccc([C@@H]2O[C@H](CO)[C@@H](O)[C@H](O)[C@H]2O)cc1Cc1ccc(-c2ccc(F)cc2)s1` [canagliflozin], the “selectivity for SGLT2 than for SGLT1” value in [7] is on record as 200 ×. Further, in data set [25], the “exposure multiple with increased incidence of neoplasms of the adrenals” value is reported as no less than 12 × and the “exposure multiple with increased incidence of neoplasms of the renal tubules” value is given as no less than 12 ×. In data set [26], the “exposure multiple of clinical exposures” value was 14 × and the “incidence of neoplasms or preneoplastic lesions” value is listed as “did not increase the incidence”.
